Key:
Keratinocyte [1] = experiment: Induction of IL-8 release in human primary epidermal keratinocytes after 6 hrs by HTRF assay; type: functional, cell-based
Keratinocyte [2] = experiment: Induction of IL-8 release in human primary epidermal keratinocytes after 6 hrs by HTRF assay relative to ingenol mebutate; type: functional
Keratinocyte [3] = experiment: Induction of TNFalpha release in human primary epidermal keratinocytes after 6 hrs; type: functional, cell-based
Procedure, shortened: (§1)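 Human adult log-phase primary epidermal keratinocytes subcultured at 10,000 cells/well. Incubated with titrated compound for 6 h at 37 °C in humidified 95% air/5% CO2. Secreted cytokines quantified on 4-spot cytokine plates. EC50 is the concentration giving 50% of the maximum effect of the ingenol mebutate reference. Emax is maximal response relative to that reference.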

[4] = Chemical stability of the compound in aqueous buffer assessed as drug recovery after 16 hrs at pH 7.4 by HPLC analysis; type: physicochemical; details: read-out: Drug recovery
Procedure, shortened: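 DMSO stock diluted with pre-heated (37 °C) aqueous buffer pH 7.4 to at most 30% v/v organic content, then shaken. Held in the HPLC autosampler at 37 °C, first injected within 5 min, then injected repeatedly over 16 h. Recovery taken from the fall in compound peak area, UV detection normally at 270 nm.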

[5] = Induction of oxidative burst in polymorphonuclear leukocytes (unknown origin) isolated from buffy coat after 40 mins by fluorescence assay; type: functional, cell-based
Procedure, shortened: (§2)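 PMN isolated and purified from fresh buffy coats, then incubated 40 min at ambient temperature with titrated compound (top concentration 10 µM) premixed with hydroethidine. Respiratory burst read as fluorescence in relative light units, emission 579 nm, excitation 485 nm. EC50 and Emax are expressed relative to the maximum effect of the ingenol mebutate reference.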

[6] = Induction of oxidative burst in polymorphonuclear leukocytes (unknown origin) isolated from buffy coat at 10 uM after 40 mins by fluorescence assay relative to ingenol mebutate; type: functional; procedure, shortened: as §2
Keratinocyte [7] = experiment: Induction of TNFalpha release in human primary epidermal keratinocytes after 6 hrs relative to ingenol mebutate; type: functional; procedure, shortened: as §1
[8] = Induction of necrosis in human HeLa cells after 30 mins by resazurin assay; type: cell-based; details: read-out: LC50
Procedure, shortened: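 HeLa cells exposed to increasing ester concentrations up to 400 µM for 30 min at 37 °C. Remaining metabolic activity then read with a resazurin-based dye. LC50 is the concentration causing 50% loss of metabolic activity.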

[9] = biological target: Protein kinase C delta type (Homo sapiens, UniProt Q05655); experiment: Activation of PKCdelta (unknown origin) using phosphatidylserine […]
Sequence of Protein kinase C delta type (Q05655 whole entry): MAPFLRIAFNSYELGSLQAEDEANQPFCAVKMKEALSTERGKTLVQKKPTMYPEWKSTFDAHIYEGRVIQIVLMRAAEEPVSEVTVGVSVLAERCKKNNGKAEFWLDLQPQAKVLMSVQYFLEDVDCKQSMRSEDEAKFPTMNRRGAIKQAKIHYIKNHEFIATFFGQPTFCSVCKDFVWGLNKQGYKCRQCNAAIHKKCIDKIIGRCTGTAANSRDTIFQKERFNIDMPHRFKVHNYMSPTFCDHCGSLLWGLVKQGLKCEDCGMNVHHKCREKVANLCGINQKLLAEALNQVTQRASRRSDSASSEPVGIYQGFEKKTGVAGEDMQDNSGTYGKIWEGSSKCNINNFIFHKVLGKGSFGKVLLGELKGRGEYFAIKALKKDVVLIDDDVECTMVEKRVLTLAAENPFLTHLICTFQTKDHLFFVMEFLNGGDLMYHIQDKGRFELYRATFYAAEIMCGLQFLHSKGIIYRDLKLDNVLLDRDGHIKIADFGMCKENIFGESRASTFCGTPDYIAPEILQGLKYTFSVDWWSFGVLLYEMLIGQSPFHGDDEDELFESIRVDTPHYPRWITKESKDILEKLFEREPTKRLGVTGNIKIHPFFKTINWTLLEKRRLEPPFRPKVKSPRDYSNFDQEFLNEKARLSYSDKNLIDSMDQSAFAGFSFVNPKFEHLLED
Procedure, shortened: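 PKCdelta assayed in vitro by phosphorylation of a PKC peptide substrate, with 0.05 mg/mL phosphatidylserine and no diacylglycerol so stimulation could be seen. Compounds serially diluted at semilogarithmic intervals, twelve points from 10 µM. Reaction started by adding ATP.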

Row | SMILES | EC50 (Keratinocyte [1]) [nM] | Emax (Keratinocyte [2]) [%] | EC50 (Keratinocyte [3]) [nM] | remaining at 16 h [4] [%] | EC50 [5] [nM] | Emax at 10 µM [6] [%] | Emax (Keratinocyte [7]) [%] | CC50 at 0.5 h [8] [µM] | EC50 [9] | EC50 ([9]; read-out: EC50) [nM]
1 | CC1=C[C@]23C(=O)[C@@H](C=C(CO)[C@@H](O)[C@]2(O)[C@H]1OC(=O)C1=CCCCC1)[C@H]1[C@@H](C[C@H]3C)C1(C)C | 10000 | 45 | 10000 | 60 | 6.7 | 99 | 42 | – | – | –
2 | C/C=C(/C)C(=O)O[C@H]1C(C)=C[C@]23C(=O)[C@@H](C=C(COC)[C@@H](O)[C@]12O)[C@H]1[C@@H](C[C@H]3C)C1(C)C | 10000 | – | 10000 | 77 | 10000 | – | – | 400 | – | –
3 | C/C=C(/C)C(=O)O[C@H]1C(C)=C[C@@]23C(=O)[C@H]([C@H]4[C@@H](C[C@H]2C)C4(C)C)[C@H]2O[C@@]2(CO)[C@@H](O)[C@]13O | 320 | 119 | 367 | – | 50 | 114 | 156 | – | – | –
4 | CC1=C[C@]23C(=O)[C@@H](C=C(CO)[C@@H](O)[C@]2(O)[C@H]1OC(=O)C1CCCC1)[C@H]1[C@@H](C[C@H]3C)C1(C)C | 69 | 54 | 65 | 30 | 6.5 | 107 | 58 | – | – | –
5 | C=C(CC)C(=O)O[C@H]1C(C)=C[C@]23C(=O)[C@@H](C=C(CO)[C@@H](O)[C@]12O)[C@H]1[C@@H](C[C@H]3C)C1(C)C | 21 | 100 | 29 | 30 | 5.2 | 102 | 101 | 129 | – | –
6 | C/C=C(/C)C(=O)O[C@H]1C(C)=C[C@@]23C(=O)[C@H]([C@H]4[C@@H](C[C@H]2C)C4(C)C)[C@H](F)C(CO)=C[C@]13O | 1130 | 57 | 1210 | > 95 | 1240 | – | 67 | – | Not Active | –
7 | CC1=C[C@]23C(=O)[C@@H](C=C(CO)[C@@H](O)[C@]2(O)[C@H]1O)[C@H]1[C@@H](C[C@H]3C)C1(C)C [INGENOL] | 10000 | – | 10000 | > 95 | 10000 | – | – | > 400 | – | –
8 | C/C=C/C(=O)O[C@H]1C(C)=C[C@]23C(=O)[C@@H](C=C(CO)[C@@H](O)[C@]12O)[C@H]1[C@@H](C[C@H]3C)C1(C)C | 821 | 93 | 802 | 0 | 9.1 | 110 | 91 | – | – | –
9 | CC1=C[C@]23C(=O)[C@@H](C=C(CO)[C@@H](O)[C@]2(O)[C@H]1OC(=O)C12C[C@@H]4C[C@@H](C[C@H]1C4)C2)[C@H]1[C@@H](C[C@H]3C)C1(C)C | 27 | 65 | 36 | 70 | 8.3 | 136 | 55 | 77 | – | –
10 | CC#CC(=O)O[C@H]1C(C)=C[C@]23C(=O)[C@@H](C=C(CO)[C@@H](O)[C@]12O)[C@H]1[C@@H](C[C@H]3C)C1(C)C | 10000 | – | 10000 | 5 | 17 | 112 | – | – | – | –
11 | CC1=C[C@]23C(=O)[C@@H](C=C(CO)[C@@H](O)[C@]2(O)[C@H]1OC(=O)C1CCC1)[C@H]1[C@@H](C[C@H]3C)C1(C)C | 882 | 55 | 450 | 10 | 10 | 111 | 60 | – | – | –
12 | CC1=C[C@]23C(=O)[C@@H](C=C(CO)[C@@H](O)[C@@]24OC(=O)CO[C@@H]14)[C@H]1[C@@H](C[C@H]3C)C1(C)C | 10000 | – | 10000 | 25 | 10000 | – | – | – | – | –
13 | CC1=C[C@]23C(=O)[C@@H](C=C(CO)[C@@H](O)[C@]2(O)[C@H]1OCC(=O)OC(C)(C)C)[C@H]1[C@@H](C[C@H]3C)C1(C)C | 10000 | – | 10000 | 95 | 3300 | 111 | – | 311 | – | –
14 | CC1=C[C@]23C(=O)[C@@H](C=C(CO)[C@@H](O)[C@]2(O)[C@H]1OC(=O)C1CCCCC1)[C@H]1[C@@H](C[C@H]3C)C1(C)C | 10000 | 43 | 10000 | 35 | 6 | 104 | 47 | 112 | – | –
15 | CCCC(=O)O[C@H]1C(C)=C[C@]23C(=O)[C@@H](C=C(CO)[C@@H](O)[C@]12O)[C@H]1[C@@H](C[C@H]3C)C1(C)C | 313 | 115 | 318 | 18 | 25 | 88 | 87 | – | – | –
16 | CCCCCCCCCCCCCCCC(=O)O[C@H]1C(C)=C[C@]23C(=O)[C@@H](C=C(CO)[C@@H](O)[C@]12O)[C@H]1[C@@H](C[C@H]3C)C1(C)C | 7.3 | 109 | 8.4 | – | 28 | 106 | 115 | 400 | – | 4.7
17 | CC(C)=CC(=O)O[C@H]1C(C)=C[C@]23C(=O)[C@@H](C=C(CO)[C@@H](O)[C@]12O)[C@H]1[C@@H](C[C@H]3C)C1(C)C | 86 | 74 | 66 | 55 | 4.3 | 109 | 82 | 283 | – | –
18 | CC1=C[C@]23C(=O)[C@@H](C=C(CO)[C@@H](O)[C@@]24OC(=O)O[C@@H]14)[C@H]1[C@@H](C[C@H]3C)C1(C)C | 171 | 109 | 253 | – | 181 | 124 | 112 | 400 | – | –
19 | CO/N=C(/C(=O)O[C@H]1C(C)=C[C@]23C(=O)[C@@H](C=C(CO)[C@@H](O)[C@]12O)[C@H]1[C@@H](C[C@H]3C)C1(C)C)c1ccccc1 | 10000 | 45 | 10000 | 55 | 28 | 117 | 47 | – | – | –
20 | CC1=C[C@]23C(=O)[C@@H](C=C(CO)[C@@H](O)[C@]2(O)[C@H]1OC(=O)c1ccccc1)[C@H]1[C@@H](C[C@H]3C)C1(C)C | 182 | 54 | 88 | 30 | 6 | 110 | 60 | – | – | –
21 | CC1=C[C@]23C(=O)[C@@H](C=C(CO)[C@@H](O)[C@]2(O)[C@H]1OC(=O)C1CC1)[C@H]1[C@@H](C[C@H]3C)C1(C)C | 256 | 83 | 243 | 30 | 26 | 112 | 81 | – | – | –
22 | CC1=C[C@]23C(=O)[C@@H](C=C(CO)[C@@H](O)[C@]2(O)[C@H]1OC(=O)C(C)C)[C@H]1[C@@H](C[C@H]3C)C1(C)C | 120 | 63 | 112 | 30 | 19 | 104 | 72 | – | – | –
23 | CC1=C[C@]23C(=O)[C@@H](C=C(CO)[C@@H](O)[C@]2(O)[C@H]1OC(=O)/C(C)=C\c1ccc(C)cc1)[C@H]1[C@@H](C[C@H]3C)C1(C)C | 2.1 | 87 | 3.1 | 45 | 5.9 | 126 | 101 | 109 | – | –
24 | C/C=C(/C)C(=O)O[C@H]1C(C)=C[C@]23C(=O)[C@@H](C=C(CO)[C@@H](OC)[C@]12O)[C@H]1[C@@H](C[C@H]3C)C1(C)C | 738 | – | 748 | > 95 | 281 | 119 | 131 | – | – | –
25 | C=C(C)C(=O)O[C@H]1C(C)=C[C@]23C(=O)[C@@H](C=C(CO)[C@@H](O)[C@]12O)[C@H]1[C@@H](C[C@H]3C)C1(C)C | 246 | 74 | 213 | 20 | 6.1 | 114 | 77 | 406 | – | –

From ChEMBL document CHEMBL2429727, “Syntheses, biological evaluation and SAR of ingenol mebutate analogues for treatment of actinic keratosis and non-melanoma skin cancer” (Bioorg Med Chem Lett, 2013)
